# Screening results: PubChem BioAssay, several laboratories
# 697 NFkB inh = inhibitors of the PMA/ionomycin-induced NF-kB reporter in 697 B cells; 697 B-cell NF-kB luciferase reporter, 16 h; inhibition, % at 4 µM; 0.33% of 330,000 active; in the data active = inhibition above about 35%
# NR2E3 ag-1 = NR2E3 (human) agonism. Q9Y5X4. GST-NR2E3/biotin-RetCOR TR-FRET, 1536-well. inhibition of corepressor binding, % at 4.78 µM. 0.12% of 320,000 active. AID 2300;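 active = percent inhibition above the cutoff of mean plus 3 SD of all tested compounds, set per screening campaign, cut at about 20% in these data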;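 note: 0% = DMSO wells and 100% = biotin wells as full block of FRET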
# Target sequence (Q9Y5X4 whole entry, looked up): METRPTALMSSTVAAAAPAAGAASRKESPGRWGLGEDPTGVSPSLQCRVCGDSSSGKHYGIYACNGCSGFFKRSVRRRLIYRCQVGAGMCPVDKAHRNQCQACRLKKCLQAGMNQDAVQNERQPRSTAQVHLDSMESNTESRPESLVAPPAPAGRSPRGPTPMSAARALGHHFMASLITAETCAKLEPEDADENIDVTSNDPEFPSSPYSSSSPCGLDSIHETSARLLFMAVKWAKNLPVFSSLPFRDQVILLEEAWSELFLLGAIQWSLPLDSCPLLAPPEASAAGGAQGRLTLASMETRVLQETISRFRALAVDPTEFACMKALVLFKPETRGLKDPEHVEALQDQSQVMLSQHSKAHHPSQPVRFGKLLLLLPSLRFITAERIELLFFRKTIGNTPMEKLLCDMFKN
#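 Format: 1536-well format; test system: GST-NR2E3 and biotin-RetCOR proteins; read-out basis: percent inhibition of TR-FRET ratio; timing: 5 h incubation at 4 °C; detection: time-resolved FRET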
# FGF22 binding-1 = FGF22 (human) thermal shift binding; Q9HCT0; recombinant FGF22 thermal shift, SYPRO orange fluorescence; percent of sucrose octasulfate shift, DMSO zero; activity (Tm shift, normalised), % at 9.99 µM; 1.5% of 340,000 active; AID 651658;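 active = mean Tm shift, scaled 0 neutral to 100 positive control, at about 1.3% or above, every replicate too, limit read from the data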
# Target sequence (Q9HCT0 whole entry, looked up): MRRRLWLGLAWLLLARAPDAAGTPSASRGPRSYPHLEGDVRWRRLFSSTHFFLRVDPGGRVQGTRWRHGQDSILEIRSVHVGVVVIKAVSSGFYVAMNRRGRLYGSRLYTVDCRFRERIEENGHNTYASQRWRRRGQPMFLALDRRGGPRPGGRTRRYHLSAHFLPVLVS
# NR2E3 ag-2 = human photoreceptor-specific nuclear receptor agonism; Q9Y5X4; CHO-S Gal4-NCOR/VP16-NR2E3 two-hybrid, luciferase; inhibition of corepressor binding, % at 3.98 µM; 0.35% of 360,000 active;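 active = inhibition above the mean of all tested compounds plus 3 SD, cut at about 70% in these data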;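 note: 0% = DMSO with NR2E3 transfected cells and 100% = cells lacking NR2E3 construct; higher means lower luciferase signal from less NR2E3 corepressor binding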
# Jurkat NFkB inh = inhibitors of the PMA/ionomycin-induced NF-kB reporter in Jurkat cells; AID 435003; inhibition, % at 4 µM; PMA/ionomycin-induced NF-kB luciferase reporter, luminescence; 0.53% of 330,000 active; in the data active = inhibition above about 50%
# miR122 inh = blocks miR-122 activity in Huh7 sensor cells; AID 602342; 0.3% of 340,000 active; activation (reporter increase), % at 12.5 µM; Huh7 miR-122 Renilla luciferase sensor, 48 h; neutral wells = 0, positive control = 100;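 active = mean replicate activation score at least 90 and every replicate individually at or above 90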;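 note: higher luciferase means less miR-122 activity so hits act as miR-122 inhibitors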
# FGF22 binding-2 = binds human FGF22 shifting its melting temperature; shares compounds with FGF22 binding-1; thermal shift activity, °C (ΔTm) at 38 µM; 2% of 1,000 active; AID 720646; recombinant FGF22 thermal shift, SYPRO orange fluorescence;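 active = fitted rise in melting shift crosses a set limit at or below the top valid dose tested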
# FGF22 TSA DP = binders of human FGF22 by thermal shift; shares compounds with FGF22 binding-1; Thermal shift assay, SYPRO orange, melting temperature shift; Tm shift (activity), % at 38 µM; 50 tested, under 10 active; AID 743017;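 active = compounds whose fitted dose curve of melting temperature shift rises past a set threshold within the tested doses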
# SYPRO no-protein = counter-screen for FGF22 binders: compound-only thermal shift, no protein; shares compounds with FGF22 binding-1; compound-only SYPRO orange thermal shift counter-screen; AC50, µM (series often up to 38 µM); 2% of 1,000 active; AID 743019;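 active = rising signal whose fitted curve reaches the 0.54 level within the top valid dose, showing a melting point, actives reach about 13 µM in these data; inactive = the rest, including activity in the opposite direction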; note: value is where the raw curve crosses a fixed level and not half-maximal
# The depositor's hits bear a star; i = inactive; x = no result given; ! = repeats disagree; [ ] = dose if it differs, or a comment. Rows were chosen to be rich in hits. Some 2.2% of all compounds tested hit in one or more screens of this group.
SMILES,697 NFkB inh,NR2E3 ag-1,FGF22 binding-1,NR2E3 ag-2,Jurkat NFkB inh,miR122 inh,FGF22 binding-2,SYPRO no-protein,others
COCCNC(=O)c1cccc2c(-c3cnn(C)c3)coc12,x,x,2.4*,24,x,-2,0.039,i,
CC(C)(C)NC(=O)CN(C(=O)CNS(=O)(=O)c1ccc(Cl)cc1)c1ccc2c(c1)OCCO2,-1,1,40*,6,2,x,0.1,i,
Cc1ccsc1C(=O)NNC(=O)c1ccc(NS(=O)(=O)c2cccs2)cc1,5,-4,1.6*,-14,-4,x,0.021,i,
CCS(=O)(=O)N1CCC2(CC1)CN(Cc1ccc3c(c1)OCO3)[C@@H](CO)c1[nH]c3cc(OC)ccc3c12,x,x,0,x,x,x,x,x,
CSc1nc2nc(Cl)c(Cl)nc2[nH]1,x,x,1.4*,-17,x,-4,0.039,i,
COc1ccc(NS(=O)(=O)c2cccc(C(=O)NN=Cc3ccc(OC)c(O)c3)c2)cc1,8,x,34*,-12,14,-1,-0.19,i,
C[C@H]1CN([C@@H](C)CO)C(=O)c2cc(NC(=O)c3ccncc3)ccc2O[C@@H]1CN(C)S(=O)(=O)c1cn(C)cn1,x,x,1.4*,x,x,-1[16.7 µM],0.058,i,
N#C[C@H]1[C@H](c2ccccc2-c2ccccc2F)[C@@H](CO)N1C(=O)C1CCC1,x,x,1.4*,x,x,x,0.14[42 µM],i,
O=C(COC(=O)c1ccccc1Br)NCCC1=CCCCC1,11,-4,24*,-23,-13,1,0.053,i,
Cc1cccc(N/N=C/c2ccncc2)c1,-32,-2,0,-32,-37,x,x,x,
CNC[C@@H]1Oc2ccc(NC(=O)c3ccncc3)cc2C(=O)N([C@@H](C)CO)C[C@@H]1C,x,x,0,x,x,2[16.7 µM],x,x,
Cc1cccnc1NC(=O)CNC(=O)c1cccs1,6,-1,0,-21,6,2,x,x,
COc1cc2oc(-c3ccc(O)cc3)cc(=O)c2c(O)c1OC,-5,3,10*,-16,-15,-10,-0.085,i,
CCC(=O)N1N=C(c2ccc(Cl)cc2)CC1c1ccco1 (configuration not stated),3,3,0,-3,3,-8,x,x,
CCOc1ccccc1-c1nc(CN2CCN(C(=O)c3ccco3)CC2)c(C)o1,11,-1,0,10,0,2,x,x,
COc1cc2ccccc2cc1C(=O)OCC(=O)c1c(N)n(C)c(=O)n(C)c1=O,32,-2,17*,-26,-2,-4,0.074,i,
CO[C@@H]1CN(C)C(=O)c2ccc(NS(C)(=O)=O)cc2OC[C@H](C)N(S(C)(=O)=O)C[C@H]1C,x,x,1,x,x,x,x,x,
COc1ccc2c3c([nH]c2c1)[C@H](CO)N(C(=O)NC(C)C)CC31CCN(C(=O)NC2CCCC2)CC1,x,x,0,x,x,x,x,x,
O=C(Nc1cc(Cl)cc(Cl)c1)N[C@H]1CC[C@H](CCNS(=O)(=O)c2cccc(F)c2)O[C@@H]1CO,x,x,2.4*,x,x,x,0.13[42 µM],i,
CSc1ncccc1C(=O)Nc1ccc(S(=O)(=O)N2CCCC2)cc1,16,1,1.6*,6,4,-8,0.21,i,
Cc1cccc(NC(=O)CC2C(=O)NCCN2C(=S)Nc2ccccc2)c1 (configuration not stated),-7,0,x,-5,-6,-3,x,x,
O=C(C[C@@H]1CC[C@@H](NC(=O)NC2CCCCC2)[C@H](CO)O1)NCc1ccc(F)cc1,x,x,0,x,x,-4[16.7 µM],x,x,
COC(=O)C1=C(CS(=O)(=O)c2cc(OC)ccc2OC)NC(=O)NC1c1ccc(O)c(OC)c1 (configuration not stated),-21,3,1.5*,-3,18,2,0.37,i,FGF22 TSA DP=0
C[C@H]1CN([C@@H](C)CO)S(=O)(=O)c2ccc(C#Cc3ccccc3F)cc2O[C@H]1CN(C)C(=O)Cc1cccnc1,x,x,5.9*,x,x,-2[16.7 µM],0.09[42 µM],i,
Cc1ccc(/C=C/C2=NN(Cc3ccc(Cl)c(Cl)c3)C(=O)CC2)cc1,-8,4,x,-7,-5,1,x,x,
SMILES,697 NFkB inh,NR2E3 ag-1,FGF22 binding-1,NR2E3 ag-2,Jurkat NFkB inh,miR122 inh,FGF22 binding-2,SYPRO no-protein,others
O=C(N[C@H]1CC[C@@H](CCNS(=O)(=O)c2ccc(F)cc2)O[C@H]1CO)C1CCCC1,x,x,9.7*,x,x,19[16.7 µM],0.12[42 µM],i,
COC(=O)Cc1n[nH]c(=O)c2ccccc12,-6,4,12*,-14,-5,-2,-0.025,i,
COc1cc(/C=N/NC(=O)c2cc3ccccc3[nH]2)ccc1O,1,6,2.7*,-55,-8,1,0.24,i,FGF22 TSA DP=0
C[C@H](CO)N1C[C@H](C)[C@H](CN(C)CC2CC2)Oc2ccc(NC(=O)C3CCCCC3)cc2CC1=O,x,x,-1,x,x,-7[16.7 µM],x,x,
CCC(=O)N1[C@H](CO)[C@H](c2ccc(-c3cccnc3)cc2)[C@@H]1CN(C)C(C)=O,x,x,x,x,x,-14[16.7 µM],x,x,
CC(=O)c1ccc(OCCCC(=O)Nc2ccc(S(=O)(=O)N3CCOCC3)cc2)cc1,5,-1,1.9*,3,-6,4,-0.23,i,
CC(=O)N1[C@H](CO)[C@H](c2ccccc2)[C@@H]1CNC(=O)CN1CCOCC1,x,x,0,x,x,83[16.7 µM],x,x,
COc1ccc(-c2nc(C)ncc2-c2csc(C)n2)c(O)c1,16,3,x,4,19,-2,x,x,
C[C@@H]1CCCCO[C@@H](CN(C)C(=O)Nc2ccc3c(c2)OCO3)[C@H](C)CN([C@@H](C)CO)C(=O)c2cc(NS(=O)(=O)c3cn(C)cn3)ccc2O1,x,x,0,x,x,2[16.7 µM],x,x,
O=C(C1CCCCC1)N1CC2(C1)[C@H](c1ccccc1)[C@H](CO)N2C(=O)c1cccnc1,x,x,1,x,x,x,x,x,
CCN1C(=O)C(CC(=O)Nc2ccc(F)cc2)N(Cc2ccc3c(c2)OCO3)C1=S (configuration not stated),10,-7,2.9*,-18,8,x,-0.21,i,FGF22 TSA DP=0
C=CCNC(=O)[C@H]1[C@@H]2C(=O)O[C@@H](c3ccccc3)[C@@H](c3ccccc3)N2[C@@H](c2ccccc2OCCO)[C@]12C(=O)N(C(=O)OCCOC)c1ccccc12,x,x,0,x,x,x,x,x,
CN(Cc1c(C(=O)N/N=C/c2ccc(O)cc2)nnn1-c1nonc1N)c1ccccc1,-14,2,1.9*,7,-4,0,-0.027,i,FGF22 TSA DP=0
